We go through 7 molecules from ChEMBL document CHEMBL4020768 (Bioorg Med Chem Lett, 2017).

Molecules are shown by their SMILES.

Assay [1] has as its target Sigma non-opioid intracellular receptor 1 (Homo sapiens, UniProt Q99720). Description: Displacement of (+)-[3H]-pentazocine from recombinant human sigma 1 receptor expressed in baculovirus infected Sf9 insect cell membranes after 90 mins by scintillation counting method. The essentials:
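Human σ1 cloned in pFastBac, baculovirus-expressed in Sf9 cells (infected at 4 x 10⁶ cells/mL, 27 °C, harvested 48 h); washed membranes, 2.5 µg protein per reaction in 50 mM Tris pH 8.0 with 10 nM [³H](+)-pentazocine and 8 competitor concentrations 10 pM–100 µM; 90 min at 37 °C; filtration on PEI-soaked glass fiber filters; scintillation counting; two or three independent experiments in triplicate.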

Assay [2] addresses T1, Sigma intracellular receptor 2 (Rattus norvegicus, UniProt Q5U3Y7).
T1 sequence (Q5U3Y7 whole entry): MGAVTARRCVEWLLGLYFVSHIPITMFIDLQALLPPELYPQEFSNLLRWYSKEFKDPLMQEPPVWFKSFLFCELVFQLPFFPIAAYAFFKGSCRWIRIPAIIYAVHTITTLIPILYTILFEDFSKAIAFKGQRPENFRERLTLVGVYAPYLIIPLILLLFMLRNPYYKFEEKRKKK
Description: Displacement of (+)-[3H]-ditolylguanidine from recombinant rat sigma 2 receptor expressed in rat PC12 cell membranes after 90 mins in presence of sigma 1 receptor blocker (+)-SKF-10047 by scintillation counting method. In outline:
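PC-12 cell membranes (12-30 µg protein per reaction) in 50 mM Tris pH 8.0 with 30 nM [³H]DTG plus 1.8 µM (+)-SKF-10,047 to block σ1 sites; competitor at graded concentrations; 90 min at 37 °C; filtration through 0.3% PEI-soaked glass fiber filters; scintillation counting; two or three independent experiments in triplicate.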

Assay [3] is described as follows: Selectivity ratio of Ki for recombinant rat sigma 2 receptor to Ki for recombinant human sigma 1 receptor.

Chain of Sigma non-opioid intracellular receptor 1 (Q99720 whole entry): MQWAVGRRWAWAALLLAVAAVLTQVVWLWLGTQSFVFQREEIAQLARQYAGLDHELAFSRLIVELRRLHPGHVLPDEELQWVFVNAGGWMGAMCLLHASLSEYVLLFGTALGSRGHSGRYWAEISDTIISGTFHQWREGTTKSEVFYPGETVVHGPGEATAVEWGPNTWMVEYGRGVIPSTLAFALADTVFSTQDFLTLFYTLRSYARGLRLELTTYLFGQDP

For the molecule `CC(C)(C)c1ccc(CCCN2CCCCC2)cc1`, the inhibitory constant (Ki) in assay [1] turned out to be 1.5 nM; in assay [2], 31.5 nM. In addition, the Ratio Ki in assay [3] is 21.
For `c1ccc(CCCN2CCOCC2)cc1`, in that order: 706 nM, 2020 nM and 3.
For `CC1CN(CCCc2ccc(C(C)(C)C)cc2)CC(C)O1` (mixture of isomers), in that order: 8.4 nM, 77.9 nM and 9.
Regarding `CC(Cc1ccc(C(C)(C)C)cc1)CN1C[C@@H](C)O[C@@H](C)C1` (some centres undefined) [FENPROPIMORPH], the Ki in assay [2] amounted to 854 nM.
For the molecule `C[C@@H]1CN(CCCc2ccc(C(C)(C)C)cc2)C[C@@H](C)O1` (relative stereo), the Ki in assay [1] was determined as 2.3 nM; in assay [2], 66.1 nM. Also, in assay [3], the Ratio Ki was determined as 29.
For `CC(C)(C)c1ccc(CCCN2CCOCC2)cc1`, in that order: 2.6 nM, 930 nM and 360.
For `CC1CCN(CCCc2ccc(C(C)(C)C)cc2)CC1`, in that order: 5.4 nM, 13.8 nM and 3.

In general, Ki refers to a measure of affinity in units of concentration, obtained from inhibition or displacement.
